Measured values published in ChEMBL document CHEMBL1131326, “Design, synthesis, and antiviral evaluations of 1-(substituted benzyl)-2-substituted-5,6-dichlorobenzimidazoles as nonnucleoside analogues of 2,5,6-trichloro-1-(beta-D-ribofuranosyl)benzimidazole” (J Med Chem, 1998).

Columns and labels:
[1] = test system: KB; test: Inhibition of KB cell growth determined by quadruplicate assays; type: functional, cell-based; conditions: Homo sapiens
Summary of the method: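 KB cells seeded at 3000-5000/well, overnight at 37 °C, then compound in quadruplicate at six to eight concentrations for 48 h (about two doublings) in CO₂. Cells fixed in 95% ethanol, stained with 0.1% crystal violet, dye eluted with acidified ethanol and read at 570 nm; IC50 by regression vs log concentration.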

[2] = test system: Human betaherpesvirus 5; test: Antiviral activity against human cytomegalovirus (HCMV) by plaque reduction assay; type: functional, organism-based
Summary of the method: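 HFF monolayers infected with about 100 pfu/cm² of HCMV Towne (isolate Po); after adsorption, compound in growth medium added to duplicate wells at four to eight concentrations.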

[3] = test system: HFF; test: Visual cytotoxicity scored on HFF cells at a time of HCMV plaque enumeration; type: functional, cell-based; conditions: Homo sapiens
Summary of the method: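 Cytotoxicity in stationary HFF cells scored by microscopic inspection of cells not affected by virus, at time of HCMV plaque enumeration, in the plaque-assay plates.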

[4] = test system: Human immunodeficiency virus 1; test: Activity against HIV-1 by syncytial plaque assay performed in duplicate using CEM-SS cells; type: functional, organism-based; conditions: Human immunodeficiency virus 1, CEM-SS
Summary of the method: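 Syncytial plaque assay: poly-L-lysine-adherent CEM-SS cells infected with HIV-1 strain IIIB with or without compound at selected concentrations; syncytial plaques counted at 30-fold magnification 7 days postinfection; duplicate. IC50 from linear regression of percent inhibition against log concentration.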

[5] = test system: CEM-SS; test: Cytotoxicity against CEM-SS cells in terms of incorporation of [3H]dThd; type: functional, cell-based; conditions: Homo sapiens
Summary of the method: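 DNA synthesis in CEM-SS cells measured as uptake of [³H]dThd into total acid-precipitable material; results averaged from duplicate experiments.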

[6] = test system: Human alphaherpesvirus 1; test: Antiviral activity against herpes simplex virus type-1 (HSV-1); type: functional, organism-based
Summary of the method: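 BSC-1 cells (10 000/well, MEM(E) + 10% calf serum) incubated overnight, then given drug in quadruplicate plus HSV-1 KOS at 100 pfu/well; 3 days at 37 °C. ELISA with HRP-conjugated rabbit anti-HSV-1 antibody, TMB substrate, stopped with H₂SO₄, absorbance at 450 and 570 nm; IC50 by regression of % absorbance reduction vs log concentration.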

[7] = Compound was tested for antiviral activity against HIV-1 resistant to TIBO A-17; type: functional, Human immunodeficiency virus 1
Summary of the method: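 Syncytial plaque assay in duplicate sets on CEM-SS cells made adherent with poly-L-lysine. Virus was the A17 HIV-1 variant, resistant to nonnucleoside RT inhibitors including TIBO, or HIV-2, both from the AIDS Research and Reference Program. Infection was in the presence or absence of compound; syncytial plaques were counted at 30-fold magnification 7 days postinfection. IC50 came from linear regression of percent inhibition against log concentration.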

[8] = test system: Human immunodeficiency virus 2; test: Compound was tested for antiviral activity against HIV-2; type: functional, organism-based

Row | SMILES | IC50 [1] [µM] | IC50 [2] [µM] | IC50 [4] [µM] | IC50 [6] [µM] | IC50 [3] [µM] | IC50 [5] [µM] | IC50 [7] [µM] | IC50 [8] [µM]
1 | OC[C@H]1O[C@H](n2c(Br)nc3cc(Cl)c(Cl)cc32)[C@@H](O)[C@H]1O | > 100 | – | – | – | – | – | – | –
2 | Cc1ccc(Cn2c(N)nc3cc(Cl)c(Cl)cc32)cc1 | 50 | 30 | 20 | 80 | 32 | 40 | – | –
3 | Clc1ccc(Cn2c(Br)nc3cc(Cl)c(Cl)cc32)cc1 | > 100 | > 100 | > 100 | > 100 | > 100 | > 100 | – | –
4 | CC(C)(C)c1ccc(Cn2c(Br)nc3cc(Cl)c(Cl)cc32)cc1 | – | > 100 | 100 | – | > 100 | > 100 | – | –
5 | Nc1nc2cc(Cl)c(Cl)cc2n1Cc1ccc(F)cc1 | 70 | 12 | 32 | 70 | 37 | 30 | – | –
6 | Clc1cc2nc(Cl)n(Cc3ccccc3Cl)c2cc1Cl | 156 | 30 | 15 | > 100 | > 100 | 70 | 13 | > 30
7 | Nc1nc2cc(Cl)c(Cl)cc2n1Cc1cccc([N+](=O)[O-])c1 | 65 | > 100 | 21 | > 100 | > 100 | 47 | – | –
8 | CC(C)(C)c1ccc(Cn2c(N)nc3cc(Cl)c(Cl)cc32)cc1 | 50 | 22 | 10 | 60 | 32 | 27 | – | –
9 | Nc1nc2cc(Cl)c(Cl)cc2n1Cc1ccc(Cl)c(Cl)c1 | 35 | 40 | > 6 | 50 | 32 | 30 | – | –
10 | Clc1cc2nc(Br)n(Cc3ccccc3Cl)c2cc1Cl | 78 | > 10 | 15 | > 100 | > 10 | 74 | – | –
11 | Nc1nc2cc(Cl)c(Cl)cc2n1Cc1cccc(Cl)c1 | 65 | > 100 | > 30 | 70 | > 100 | 37 | – | –
12 | Nc1nc2cc(Cl)c(Cl)cc2n1Cc1ccc(C(F)(F)F)cc1 | – | 32 | 1.8 | – | 32 | 20 | – | –
13 | FC(F)(F)c1ccc(Cn2c(Br)nc3cc(Cl)c(Cl)cc32)cc1 | > 100 | > 100 | > 100 | > 100 | > 100 | > 100 | – | –
14 | COc1ccc(Cn2c(Br)nc3cc(Cl)c(Cl)cc32)cc1 | 55 | > 100 | 6 | > 100 | > 100 | 60 | – | –
15 | Clc1cccc(Cn2c(Cl)nc3cc(Cl)c(Cl)cc32)c1 | – | > 100 | 100 | > 100 | > 100 | > 100 | – | –
16 | Clc1cccc(Cn2c(Br)nc3cc(Cl)c(Cl)cc32)c1 | > 100 | > 100 | > 100 | 70 | > 100 | > 100 | – | –
17 | COc1ccc(Cn2c(N)nc3cc(Cl)c(Cl)cc32)cc1 | 45 | > 100 | 12 | > 100 | > 100 | 27 | – | –
18 | Clc1cc2nc(Cl)n(Cc3ccccc3)c2cc1Cl | > 100 | > 100 | – | > 100 | > 100 | – | – | –
19 | Nc1nc2cc(Cl)c(Cl)cc2n1Cc1ccccc1 | 170 | 37 | – | 152 | 58 | – | – | –
20 | O=[N+]([O-])c1ccc(Cn2c(Cl)nc3cc(Cl)c(Cl)cc32)cc1 | 183 | > 100 | 7.8 | > 100 | > 100 | 51 | – | –
21 | FC(F)(F)c1cc(Cn2c(Cl)nc3cc(Cl)c(Cl)cc32)cc(C(F)(F)F)c1 | > 100 | > 100 | > 100 | > 100 | > 100 | > 100 | – | –
22 | FC(F)(F)c1cc(Cn2c(Br)nc3cc(Cl)c(Cl)cc32)cc(C(F)(F)F)c1 | 70 | > 100 | 5.9 | 65 | > 100 | > 100 | – | –
23 | Cc1ccc(Cn2c(Br)nc3cc(Cl)c(Cl)cc32)cc1 | > 100 | > 100 | > 100 | > 100 | > 100 | > 100 | – | –
24 | Clc1ccc(Cn2c(Br)nc3cc(Cl)c(Cl)cc32)cc1Cl | > 100 | > 100 | > 100 | > 100 | > 100 | > 100 | – | –
25 | COc1ccc(Cn2c(Cl)nc3cc(Cl)c(Cl)cc32)cc1 | > 100 | > 100 | 26 | > 100 | > 100 | > 100 | – | –
26 | FC(F)(F)c1ccc(Cn2c(Cl)nc3cc(Cl)c(Cl)cc32)cc1 | > 100 | > 100 | > 100 | > 100 | > 100 | > 100 | – | –
27 | CC(C)Nc1nc2cc(Cl)c(Cl)cc2n1Cc1ccccc1 | 45 | 22 | – | 50 | 22 | – | – | –

Further lines, with some results ahead:

Row | IC50 [1] [µM] | IC50 [2] [µM] | IC50 [4] [µM] | IC50 [6] [µM] | SMILES | IC50 [3] [µM] | IC50 [5] [µM] | IC50 [7] [µM] | IC50 [8] [µM]
28 | 35 | > 100 | 21 | > 100 | Nc1nc2cc(Cl)c(Cl)cc2n1Cc1ccc([N+](=O)[O-])cc1 | > 100 | 32 | – | –
29 | – | > 100 | 12 | – | FC(F)(F)c1cccc(Cn2c(Br)nc3cc(Cl)c(Cl)cc32)c1 | > 100 | > 100 | – | –
30 | 239 | > 100 | 20 | > 100 | O=[N+]([O-])c1cccc(Cn2c(Cl)nc3cc(Cl)c(Cl)cc32)c1 | > 100 | > 100 | – | –
31 | 45 | > 100 | 10 | > 100 | Nc1nc2cc(Cl)c(Cl)cc2n1Cc1ccc(Cl)cc1 | > 100 | 32 | – | –
32 | – | 32 | > 6 | 60 | Nc1nc2cc(Cl)c(Cl)cc2n1Cc1cc(C(F)(F)F)cc(C(F)(F)F)c1 | 32 | 34 | – | –
33 | 45 | 32 | > 10 | 60 | Nc1nc2cc(Cl)c(Cl)cc2n1Cc1cccc(C(F)(F)F)c1 | 32 | 17 | – | –
34 | > 100 | > 100 | > 100 | > 100 | Clc1ccc(Cn2c(Cl)nc3cc(Cl)c(Cl)cc32)cc1Cl | > 100 | > 100 | – | –
35 | > 100 | > 100 | 33 | > 100 | Cc1ccc(Cn2c(Cl)nc3cc(Cl)c(Cl)cc32)cc1 | 32 | > 100 | – | –
36 | > 100 | > 100 | > 100 | > 100 | FC(F)(F)c1cccc(Cn2c(Cl)nc3cc(Cl)c(Cl)cc32)c1 | > 100 | > 100 | – | –
37 | > 100 | > 100 | > 100 | > 100 | CC(C)(C)c1ccc(Cn2c(Cl)nc3cc(Cl)c(Cl)cc32)cc1 | > 100 | > 100 | – | –
38 | > 100 | > 100 | – | > 100 | Clc1cc2nc(Br)n(CCc3ccccc3)c2cc1Cl | > 100 | – | – | –
39 | – | > 100 | – | – | Clc1cc2nc(Cl)n(CCc3ccccc3)c2cc1Cl | > 100 | – | – | –
40 | > 100 | > 100 | 27 | > 100 | Clc1cc2nc(Br)n(Cc3ccccc3)c2cc1Cl | > 100 | > 100 | – | –
41 | – | > 100 | 30 | – | Fc1ccc(Cn2c(Br)nc3cc(Cl)c(Cl)cc32)cc1 | > 100 | > 100 | – | –
42 | 65 | > 100 | 12 | 80 | Cc1cccc(Cn2c(N)nc3cc(Cl)c(Cl)cc32)c1 | > 100 | 48 | – | –
43 | – | 32 | 6 | > 100 | Nc1nc2cc(Cl)c(Cl)cc2n1Cc1ccccc1Cl | 32 | 36 | – | –
